Blank lines part the entries; values can stand above or below the compound they belong to.
What was measured:
[1] = test system: healthy white male volunteers; assay: Hemodynamic profile; format: in vivo, human
In short: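 Healthy men took test compound 10 mg or placebo once daily for 16 days, with a second test compound (25, 50, 100 mg) ~2 h later on days 13–15. After 15 min supine, seated then standing (2 min) SBP, DBP and HR were taken from 1.25 to ~5 h post-dose on days 0 and 12–15. Baseline was the mean of four seated pre-co-dose values. ANCOVA was run per dose; standing data were descriptive.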

[2] = Sildenafil pharmacokinetics in plasma; format: in vivo, human
In short: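 For the co-administered compound, plasma (EDTA K3) was drawn 3, 4, 6, 8, 12 and 24 h after test compound/placebo on days 13–15, with dosing at 2 h. Processing used a deuterated internal standard and methyl tert-butyl ether liquid-liquid extraction, then a validated LC assay. Samples were stored at −20 °C and analysed within 38 days. Log AUC(0–22) and Cmax went through ANOVA per dose; the test/placebo ratio was given with 90% CIs.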

[3] = cited from earlier work
healthy subjects = details: cited from earlier work
[4] = test system: patients with pulmonary arterial hypertension; details: 12 weeks, riociguat 1.0–2.5 mg with sildenafil 20 mg three times daily; cited from earlier work
[5] = test system: healthy white male volunteers; assay: Safety and tolerability; format: in vivo, human
In short: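 Safety covered AEs, coded by MedDRA 19.0; an AE counted as treatment-emergent if it began or worsened from first dose to 30 days post-treatment, and investigators judged relatedness. Fasting haematology, chemistry, coagulation and urinalysis were collected at screening, pre-dose days 0 and 12–15, day 16 and follow-up. Vital signs and ECGs were taken after 15 min supine rest, pre-dose and 5.5 h post-dose (day 12 pre-dose only). All dosed subjects were included.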

[6] = Vericiguat pharmacokinetics in plasma; format: in vivo, human
In short: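 Test compound was 10 mg once daily after breakfast. Lithium-heparin plasma was sampled pre-dose and at 0.5–15 h on days 12–15, plus 24 h on day 16. A labelled internal standard was added, then automated acetonitrile/ammonium acetate/formic acid precipitation and validated LC. QC accuracy was 93.88–101.33% and CV 1.24–2.58%; storage was −20 °C, analysis within 36 days. Log AUC(0–24) and Cmax were analysed by ANOVA (administration, subject).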

[7] = test system: patients with HF with reduced ejection fraction; details: vericiguat 10 mg once daily; cited from earlier work
[8] = during treatment with sildenafil, days 13–15
[9] = whole study, both groups also received sildenafil on days 13–15
[10] = ANCOVA, day 14, both groups + sildenafil 50 mg

Increase in sildenafil AUC(0–22), vericiguat group compared with placebo group ([2]; across sildenafil 25–100 mg): 13–22% | Increase in sildenafil Cmax, vericiguat group compared with placebo group ([2]; across sildenafil 25–100 mg): 14–20% | Increase in sildenafil AUC(0–22) with co-administration of vericiguat ([2]; sildenafil 25 mg): 22.4% | Increase in sildenafil Cmax with co-administration of vericiguat ([2]; sildenafil 25 mg): 14.2% | Increase in sildenafil AUC(0–22) with co-administration of vericiguat ([2]; sildenafil 50 mg): 17.1% | Increase in sildenafil Cmax with co-administration of vericiguat ([2]; sildenafil 50 mg): 20.4% | Increase in sildenafil AUC(0–22) with co-administration of vericiguat ([2]; sildenafil 100 mg): 13.0% | Increase in sildenafil Cmax with co-administration of vericiguat ([2]; sildenafil 100 mg): 17.1% | Time required to achieve the geometric mean Cmax of sildenafil ([2]; sildenafil 100 mg, day 15, co-administered with vericiguat): 2 h | Time required to achieve the geometric mean Cmax of sildenafil ([2]; sildenafil 100 mg, day 15, with placebo): 1 h | Increase in sildenafil exposure when co-administered with vericiguat ([2]; sildenafil 25–100 mg): ≤ 22%
Compound: CCCc1nn(C)c2c(=O)[nH]c(-c3cc(S(=O)(=O)N4CCN(C)CC4)ccc3OCC)nc12 [Sildenafil]
Dose dependency of BP-reducing effect ([1]; 25, 50, 100 mg, placebo group): no clear dose dependency | Mean decreases from baseline in BP ([1]; after single doses of sildenafil on days 13–15, placebo group): ≤ 5.3 mmHg | Mean maximum decreases in BP ([1]; days 13–15, placebo group): ≤ 11.0 mmHg | Terminal half-life [3]: about 4 h | Time to achieve Cmax [3]: 1 to 2 h | Mean maximum decrease in DBP (healthy subjects; healthy volunteers): 5.3 mmHg | Mean maximum decrease in SBP (healthy subjects; healthy volunteers): 8.3 mmHg

Compound: COC(=O)N(C)c1c(N)nc(-c2nn(Cc3ccccc3F)c3ncccc23)nc1N [riociguat]
Cmax at (time after intake) [3]: 1 to 1.5 h | Half-life [3]: 7 to 12 h | Standing SBP after dosing lower than with placebo [4]: approximately 10 mmHg

Compound: COC(=O)Nc1c(N)nc(-c2nn(Cc3ccccc3F)c3ncc(F)cc23)nc1N [Vericiguat]
TEAEs of mild intensity ([5]; by treatment group, whole study): 81.3% | Subjects with dyspepsia (TEAE) ([5]; days 0–12, vericiguat group): 25.0% | Subjects with gastrointestinal disorders (TEAE) ([5]; days 0–12, vericiguat group): 31.3% | Subjects with head discomfort (TEAE) [5, 8]: up to 13.3% | Subjects with headache (TEAE) [5, 8]: up to 21.4% | Effects on ECG parameters, including the QT interval ([5]; in vivo): no relevant effects | Subjects reporting at least one TEAE [5, 9]: All subjects | Subjects with at least one sildenafil-related TEAE [5, 9]: 87.5% | Subjects with at least one vericiguat-related TEAE [5, 9]: 62.5% | Change in seated HR, LS mean difference ‘vericiguat-placebo’ ([1]; ANCOVA, day 13, both groups + sildenafil 25 mg): 0.96 bpm | Change in seated HR, LS mean difference ‘vericiguat-placebo’ [1, 10]: 0.81 bpm | Change in seated SBP, LS mean difference ‘vericiguat-placebo’ [1, 10]: 1.36 mmHg | Change in seated HR, LS mean difference ‘vericiguat-placebo’ ([1]; ANCOVA, day 15, both groups + sildenafil 100 mg): 1.38 bpm | Maximum SBP when seated or standing ([1]; day 0): 143 mmHg | Minimum SBP when standing ([1]; day 0): 97 mmHg | Standing HR ([1]; day 0): 54–108 bpm | Maximum SBP when seated or standing ([1]; day 12): 141 mmHg | Minimum SBP when standing ([1]; day 12): 93 mmHg | Standing HR ([1]; day 12): 53–102 bpm | Range of standing HR values ([1]; day 13, with sildenafil 25 mg): 54–114 bpm | Range of standing HR values ([1]; day 14, with sildenafil 50 mg): 54–119 bpm | Range of standing HR values ([1]; day 15, with sildenafil 100 mg): 53–127 bpm | Minimum standing SBP ([1]; days 13–15, with sildenafil): 81–91 mmHg | Effect of co-administration of sildenafil on vericiguat pharmacokinetics ([6]; sildenafil 25–100 mg): did not affect | Time at which vericiguat Cmax values were reached post-administration ([6]; vericiguat 10 mg once daily, days 12–15): about 3 h | Composite endpoint of death from cardiovascular causes or hospitalization for HF, hazard ratio [7]: 0.90 | Half-life [3]: 20 to 30 h | Onset (time after intake) ([3]; intake with food as recommended): ~ 4 h | Time to achieve maximum plasma concentration (Cmax) ([3]; steady state, after intake): approximately 4 h | Increases in HR (healthy subjects; healthy subjects, vericiguat 5–15 mg over several days): 4–10 bpm
